The values below come from ChEMBL document CHEMBL1157616, “Identification of 2-anilino-9-methoxy-5,7-dihydro-6H-pyrimido[5,4-d][1]benzazepin-6-ones as dual PLK1/VEGF-R2 kinase inhibitor chemotypes by structure-based lead generation” (J Med Chem, 2010).

Assay [1] deals with T1, Vascular endothelial growth factor receptor 2 (Homo sapiens, UniProt P35968). In words: Inhibition of VEGFR2 assessed as [33Pi] incorporation by microplate scintillation counting in presence of 1 uM ATP. The gist of the method:
(§1)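 Substrates: Poly(Glu,Tyr)4:1 for VEGFR2; Poly(Glu,Tyr) or Poly(Ala,Glu,Lys,Tyr) for INS-R; RBER-CHKtide or casein for PLK1. Incubated 30 °C, 80 min, stopped with 2% H3PO4. Singlicate; activity referenced to no-enzyme and no-inhibitor controls.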

Assay [2] has as its target Serine/threonine-protein kinase PLK1 (Homo sapiens, UniProt P53350). In words: Inhibition of PLK1 assessed as [33Pi] incorporation by microplate scintillation counting in presence of 1 uM ATP.
The next assay relates to NCI60. Description: Antiproliferative activity against human NCI60 cells at 10 uM after 48 hrs by sulforhodamine B assay. It counts as functional, cell-based. The method, boiled down:
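NCI 60-cell-line prescreen with compound given once at 10 μM. Cells grown in RPMI 1640 with 5% FBS and 2 mM L-glutamine, plated 24 h before dosing, then exposed 48 h at 37 °C. Fixed with cold TCA, stained with SRB, absorbance read at 515 nm, and percent growth taken relative to time-zero and control wells.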

A further assay concerns the target Insulin receptor (Homo sapiens, UniProt P06213). Description: Inhibition of INSR assessed as [33Pi] incorporation by microplate scintillation counting in presence of 1 uM ATP. The gist of the method:
as §1

Assay [3] addresses T1, Vascular endothelial growth factor receptor 2. In words: Inhibition of VEGFR2 in HUE cells assessed as inhibition of VEGF-induced autophosphorylation treated for 90 mins before VEGF challenge by ELISA. It counts as cell-based.

pIC50: −log10 of the molar value. Active and inactive are the calls of the source. The rule behind the calls is not given here.

Chain of Insulin receptor (P06213 28-758 limits assumed): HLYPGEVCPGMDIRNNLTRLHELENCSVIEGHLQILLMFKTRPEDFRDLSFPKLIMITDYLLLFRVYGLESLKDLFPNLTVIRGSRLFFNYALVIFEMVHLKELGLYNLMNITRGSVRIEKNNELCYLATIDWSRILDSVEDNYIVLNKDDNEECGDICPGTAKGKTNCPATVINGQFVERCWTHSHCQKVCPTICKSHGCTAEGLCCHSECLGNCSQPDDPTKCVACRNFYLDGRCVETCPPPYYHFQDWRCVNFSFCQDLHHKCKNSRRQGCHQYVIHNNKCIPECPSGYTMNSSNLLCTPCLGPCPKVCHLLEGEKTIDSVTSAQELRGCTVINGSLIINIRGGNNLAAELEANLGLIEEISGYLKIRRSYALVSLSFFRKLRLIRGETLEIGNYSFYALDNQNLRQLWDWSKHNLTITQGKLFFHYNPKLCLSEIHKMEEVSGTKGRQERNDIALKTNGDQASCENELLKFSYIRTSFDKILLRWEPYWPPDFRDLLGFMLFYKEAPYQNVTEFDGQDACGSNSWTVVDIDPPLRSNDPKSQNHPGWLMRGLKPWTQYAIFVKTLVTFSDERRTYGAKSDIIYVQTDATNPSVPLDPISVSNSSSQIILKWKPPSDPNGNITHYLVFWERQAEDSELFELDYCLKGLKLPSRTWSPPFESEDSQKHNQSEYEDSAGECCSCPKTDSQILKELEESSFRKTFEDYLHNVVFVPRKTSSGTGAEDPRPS
Chain of Insulin receptor (P06213 763-1382 limits assumed): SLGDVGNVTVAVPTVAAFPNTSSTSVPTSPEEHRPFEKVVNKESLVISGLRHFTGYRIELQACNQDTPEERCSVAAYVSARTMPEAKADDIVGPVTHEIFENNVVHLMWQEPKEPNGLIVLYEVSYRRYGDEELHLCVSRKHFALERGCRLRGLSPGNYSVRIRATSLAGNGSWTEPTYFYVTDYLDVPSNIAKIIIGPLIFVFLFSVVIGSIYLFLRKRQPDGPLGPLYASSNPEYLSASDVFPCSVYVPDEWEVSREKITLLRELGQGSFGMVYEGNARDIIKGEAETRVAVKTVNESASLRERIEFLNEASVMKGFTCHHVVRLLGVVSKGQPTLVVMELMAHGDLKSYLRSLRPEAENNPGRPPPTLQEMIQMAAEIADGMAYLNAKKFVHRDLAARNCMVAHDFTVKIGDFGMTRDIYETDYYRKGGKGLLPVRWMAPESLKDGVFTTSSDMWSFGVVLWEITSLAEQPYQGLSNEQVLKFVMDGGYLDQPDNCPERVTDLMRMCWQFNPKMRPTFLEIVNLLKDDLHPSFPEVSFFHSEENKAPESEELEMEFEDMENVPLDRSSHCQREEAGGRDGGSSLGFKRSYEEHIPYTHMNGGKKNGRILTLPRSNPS
T1 sequence (P35968 whole entry): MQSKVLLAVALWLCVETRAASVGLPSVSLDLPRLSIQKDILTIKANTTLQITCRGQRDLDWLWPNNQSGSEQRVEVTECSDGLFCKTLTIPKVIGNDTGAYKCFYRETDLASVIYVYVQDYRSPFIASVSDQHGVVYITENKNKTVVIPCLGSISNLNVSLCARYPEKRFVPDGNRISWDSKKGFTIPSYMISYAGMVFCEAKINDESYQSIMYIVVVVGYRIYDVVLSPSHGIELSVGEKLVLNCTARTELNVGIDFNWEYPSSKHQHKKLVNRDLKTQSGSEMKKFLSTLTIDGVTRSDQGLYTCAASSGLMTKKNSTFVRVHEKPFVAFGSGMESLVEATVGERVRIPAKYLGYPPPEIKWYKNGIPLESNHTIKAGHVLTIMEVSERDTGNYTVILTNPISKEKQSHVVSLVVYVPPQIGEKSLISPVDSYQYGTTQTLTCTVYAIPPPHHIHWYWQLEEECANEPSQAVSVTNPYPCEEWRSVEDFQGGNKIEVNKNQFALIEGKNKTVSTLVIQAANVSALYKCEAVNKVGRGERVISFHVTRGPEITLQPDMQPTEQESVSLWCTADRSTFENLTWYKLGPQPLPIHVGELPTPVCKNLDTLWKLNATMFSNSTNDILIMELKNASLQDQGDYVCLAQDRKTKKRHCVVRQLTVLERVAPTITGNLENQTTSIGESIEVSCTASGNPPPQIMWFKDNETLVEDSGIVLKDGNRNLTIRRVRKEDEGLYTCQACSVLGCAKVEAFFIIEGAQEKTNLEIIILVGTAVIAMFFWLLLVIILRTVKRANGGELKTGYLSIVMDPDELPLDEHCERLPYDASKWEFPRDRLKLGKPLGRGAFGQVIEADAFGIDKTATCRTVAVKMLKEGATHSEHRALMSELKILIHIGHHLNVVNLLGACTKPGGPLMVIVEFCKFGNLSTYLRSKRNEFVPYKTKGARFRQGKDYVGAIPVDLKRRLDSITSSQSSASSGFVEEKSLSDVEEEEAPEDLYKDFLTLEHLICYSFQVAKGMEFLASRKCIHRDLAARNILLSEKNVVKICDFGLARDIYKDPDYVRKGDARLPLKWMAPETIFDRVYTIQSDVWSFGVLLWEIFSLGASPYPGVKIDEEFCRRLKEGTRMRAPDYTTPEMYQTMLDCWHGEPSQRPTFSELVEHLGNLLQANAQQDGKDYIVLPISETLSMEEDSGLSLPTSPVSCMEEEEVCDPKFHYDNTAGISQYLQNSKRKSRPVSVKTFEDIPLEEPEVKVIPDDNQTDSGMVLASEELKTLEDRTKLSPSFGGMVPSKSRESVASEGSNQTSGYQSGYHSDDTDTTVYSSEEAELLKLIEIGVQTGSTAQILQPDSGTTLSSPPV
Chain of Serine/threonine-protein kinase PLK1 (P53350 whole entry): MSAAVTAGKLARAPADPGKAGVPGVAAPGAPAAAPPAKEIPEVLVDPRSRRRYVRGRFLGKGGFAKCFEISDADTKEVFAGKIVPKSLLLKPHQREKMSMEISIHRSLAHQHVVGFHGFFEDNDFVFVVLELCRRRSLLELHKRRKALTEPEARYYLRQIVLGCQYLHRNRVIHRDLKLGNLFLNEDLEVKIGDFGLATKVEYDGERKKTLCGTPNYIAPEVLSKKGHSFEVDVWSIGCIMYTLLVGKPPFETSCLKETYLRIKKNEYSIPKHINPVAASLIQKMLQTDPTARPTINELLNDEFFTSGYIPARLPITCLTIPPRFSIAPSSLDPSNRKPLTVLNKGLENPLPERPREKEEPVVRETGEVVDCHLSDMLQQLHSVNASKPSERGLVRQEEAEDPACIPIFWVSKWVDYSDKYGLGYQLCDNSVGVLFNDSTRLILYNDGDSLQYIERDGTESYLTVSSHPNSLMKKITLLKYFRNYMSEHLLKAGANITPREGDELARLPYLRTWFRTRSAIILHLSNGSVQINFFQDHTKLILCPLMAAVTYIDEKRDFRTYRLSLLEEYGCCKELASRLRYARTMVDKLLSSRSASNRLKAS

Consider `Cn1c(=O)c2cc3c(nc2n(C)c1=O)-c1ncccc1NC(=O)C3`, for which the pIC50 (in assay [1]; in assay [2]; on Insulin receptor) was under 4.00 each time. In addition, the result in the assay with NCI60 was Active.

As to `O=C1Cc2cnc(Nc3cccc(O)c3)nc2-c2ccccc2N1`, the negative-log IC50 (pIC50) in assay [3] was 5.80; in assay [1], 7.29; in assay [2], 4.72; at Insulin receptor it was under 4.00. Further, the result in the assay with NCI60 was Active.

As for `O=C1Cc2cnc(Nc3ccccc3O)nc2-c2ccccc2N1`, the negative-log IC50 (pIC50) in assay [1] was 6.28; in assay [2] it was 4.85; at Insulin receptor, under 4.00. Also, the result in the assay with NCI60 was Active.

Regarding `O=C1Cc2cnc(Nc3ccccc3Br)nc2-c2ccccc2N1`, the pIC50 is 4.24 in assay [1], under 4.00 in assay [2] and under 4.00 at Insulin receptor. Also, the result in the assay with NCI60 was Active.

As to `O=C1Cc2cnc(Nc3ccc(I)cc3)nc2-c2ccccc2N1`, the values for the negative logarithm of the IC50 (pIC50) (in assay [1]; in assay [2]; at Insulin receptor) were 6.40, 4.82 and under 4.00, respectively. For the same compound, the outcome in the assay on NCI60 was Active.

For the compound `COc1ccc2c(c1)NC(=O)Cc1cnc(Nc3cccc(O)c3)nc1-2`, the pIC50 in assay [1] was 7.82; in assay [2], 6.08; on Insulin receptor, under 4.00. In addition, in the assay with NCI60, the result was Active.

As for `Cc1ccc(Nc2ncc3c(n2)-c2ccccc2NC(=O)C3)cc1`, the negative-log IC50 (pIC50) in assay [1] is 6.72; in assay [2], under 4.00; on Insulin receptor it was under 4.00. The outcome in the assay with NCI60 was Active.

`O=C1Cc2cnc(Nc3ccc(Cl)cc3)nc2-c2ccccc2N1`: the negative logarithm of the IC50 (pIC50) in assay [1] is 6.72; in assay [2] it was under 4.00; on Insulin receptor, under 4.00. In addition, in the assay with NCI60, the outcome was Active.

In the case of `COc1ccc2c(c1)NC(=O)Cc1cnc3ncnn3c1-2`, the pIC50 (in assay [1]; in assay [2]; at Insulin receptor) was under 4.00 each time. In addition, the outcome in the assay on NCI60 was Active.

For `O=C1Cc2c([nH]c3ccc(Br)cc23)-c2ccccc2N1`, in the assay on NCI60, the result was Active.

Regarding `COc1ccc2c(c1)NC(=O)Cc1cnc(Nc3ccc(OC)c(O)c3)nc1-2`, the pIC50 in assay [1] was 7.74; in assay [2], 6.85; on Insulin receptor, under 4.00. Besides, the outcome with NCI60 was Active.

In the case of `Cc1cc(O)ccc1Nc1ncc2c(n1)-c1ccccc1NC(=O)C2`, the results for the pIC50 (in assay [1]; in assay [2]; on Insulin receptor) were 5.92, 4.70 and under 4.00, respectively. For the same compound, the result in the assay with NCI60 was Active.

With `O=C1Cc2cnc(Nc3ccc(O)cc3)nc2-c2ncccc2N1`, the pIC50 in assay [1] was 5.57; in assay [2], 4.26; on Insulin receptor it was under 4.00. Besides, the outcome in the assay with NCI60 was Active.

Take `O=C1Cc2cnc3ncnn3c2-c2ncccc2N1`: the pIC50 (in assay [1]; in assay [2]; at Insulin receptor) was under 4.00 in each case. Moreover, the outcome in the assay on NCI60 was Active.

`COc1ccc2c(c1)NC(=O)Cc1cnc3cc(-c4ccccc4)nn3c1-2`: the pIC50 was 5.74 in assay [1], 4.77 in assay [2] and 4.96 at Insulin receptor. Besides, the outcome with NCI60 was Active.

For the compound `O=C1Cc2cc3c(=O)[nH]c(=O)[nH]c3nc2-c2ncccc2N1`, the negative-log IC50 (pIC50) in assay [1] is 4.18; in assay [2], under 4.00; on Insulin receptor it was under 4.00. The outcome in the assay with NCI60 was Active.

As for `O=C1Cc2cnc3ccnn3c2-c2ncccc2N1`, the negative-log IC50 (pIC50) is 4.06 in assay [1], under 4.00 in assay [2] and under 4.00 at Insulin receptor. Besides, in the assay with NCI60, the result was Active.

In the case of `O=C1Cc2cnc3ccnn3c2-c2ccccc2N1`, the values for the pIC50 (in assay [1]; in assay [2]; at Insulin receptor) were 4.92, under 4.00 and under 4.00, respectively. In the assay with NCI60, the outcome was Active.

Regarding `O=C1Cc2cnc3cc(-c4ccccc4)nn3c2-c2ccccc2N1`, the pIC50 is 6.20 in assay [1], under 4.00 in assay [2] and under 4.00 at Insulin receptor. In addition, in the assay with NCI60, the outcome was Active.

In the case of `O=C1Cc2cnc(Nc3cccc(O)c3)nc2-c2ncccc2N1`, the values for the pIC50 (in assay [1]; in assay [2]; on Insulin receptor) were 5.59, under 4.00 and under 4.00, respectively. Also, in the assay on NCI60, the outcome was Active.

Take `Cn1c(=O)c2cc3c(nc2n(C)c1=O)-c1ccccc1NC(=O)C3`: the pIC50 (in assay [1]; in assay [2]; at Insulin receptor) was under 4.00 each time. In the assay on NCI60, the result was Active.

Turning to `CCOc1ccc(Nc2ncc3c(n2)-c2ncccc2NC(=O)C3)cc1`, the pIC50 in assay [1] is 5.70; in assay [2] it was under 4.00; at Insulin receptor, under 4.00. In the assay with NCI60, the outcome was Active.

As to `Cn1c(=O)c2cc3c(nc2n(C)c1=O)-c1cnccc1NC(=O)C3`, the negative-log IC50 (pIC50) (in assay [1]; in assay [2]; at Insulin receptor) was under 4.00 throughout. For the same compound, in the assay on NCI60, the result was Active.

For the compound `O=C1Cc2cnc(Nc3ccc(Br)cc3)nc2-c2ccccc2N1`, the pIC50 is 6.54 in assay [1], under 4.00 in assay [2] and under 4.00 at Insulin receptor. In the assay on NCI60, the outcome was Active.

As for `O=C1Cc2cnc(Nc3ccc([N+](=O)[O-])cc3)nc2-c2ccccc2N1`, the results for the pIC50 (in assay [1]; in assay [2]; at Insulin receptor) were 6.48, under 4.00 and 4.66, respectively. In addition, in the assay with NCI60, the result was Active.

As for `COc1ccc2c(c1)NC(=O)Cc1cc3c(=O)[nH]c(=O)[nH]c3nc1-2`, the pIC50 (in assay [1]; in assay [2]; at Insulin receptor) was under 4.00 in each case. Besides, the outcome in the assay with NCI60 was Active.

Regarding `O=C1Cc2cnc(Nc3ccc(O)c(Cl)c3)nc2-c2ncccc2N1`, the values for the pIC50 (in assay [1]; in assay [2]; on Insulin receptor) were 6.17, under 4.00 and under 4.00, respectively. The outcome in the assay on NCI60 was Active.

Turning to `COc1ccc(Nc2ncc3c(n2)-c2ncccc2NC(=O)C3)cc1`, the negative logarithm of the IC50 (pIC50) in assay [1] is 5.82; in assay [2] it was under 4.00; on Insulin receptor, under 4.00. Also, the outcome with NCI60 was Active.

In the case of `O=C1Cc2cnc(Nc3ccc(O)cc3)nc2-c2cnccc2N1`, the pIC50 was 6.89 in assay [1], 5.59 in assay [2] and under 4.00 at Insulin receptor. Besides, the result in the assay on NCI60 was Active.

In the case of `COc1ccc(Nc2ncc3c(n2)-c2cnccc2NC(=O)C3)cc1`, the figures for the pIC50 (in assay [1]; in assay [2]; on Insulin receptor) were 6.72, 5.60 and under 4.00, respectively. Moreover, the result with NCI60 was Active.

As for `O=C1Cc2cnc3cc(-c4ccccc4)nn3c2-c2ncccc2N1`, the pIC50 was 4.80 in assay [1], under 4.00 in assay [2] and under 4.00 on Insulin receptor. Besides, in the assay on NCI60, the outcome was Active.

Turning to `O=C1Cc2cnc(Nc3cccc(O)c3)nc2-c2cnccc2N1`, the pIC50 in assay [1] was 6.85; in assay [2], 5.64; on Insulin receptor, under 4.00. In the assay on NCI60, the result was Active.

For `O=C1Cc2cc3c(=O)[nH]c(=O)[nH]c3nc2-c2ccccc2N1`, the pIC50 (in assay [1]; in assay [2]; on Insulin receptor) was under 4.00 in each case. In addition, the result in the assay with NCI60 was Active.

Turning to `COc1ccc2c(c1)NC(=O)Cc1cnc3ccnn3c1-2`, the pIC50 is 5.07 in assay [1], under 4.00 in assay [2] and under 4.00 at Insulin receptor. Further, the result in the assay with NCI60 was Active.

`O=C1Cc2cnc3cc(-c4ccccc4)nn3c2-c2cnccc2N1`: the pIC50 is 5.70 in assay [1], under 4.00 in assay [2] and under 4.00 on Insulin receptor. In addition, in the assay with NCI60, the result was Active.

In the case of `COc1ccc2c(c1)NC(=O)Cc1cc3c(=O)n(C)c(=O)n(C)c3nc1-2`, the pIC50 (in assay [1]; in assay [2]; at Insulin receptor) was under 4.00 each time. In addition, the result in the assay on NCI60 was Active.

As for `O=C1Cc2cc3c(=O)[nH]c(=O)[nH]c3nc2-c2cnccc2N1`, the pIC50 (in assay [1]; in assay [2]; at Insulin receptor) was under 4.00 throughout. For the same compound, the result with NCI60 was Active.

As for `O=C1Cc2cnc(Nc3ccccc3)nc2-c2ccccc2N1`, the pIC50 in assay [1] was 6.85; in assay [2] it was under 4.00; at Insulin receptor, under 4.00. The outcome in the assay on NCI60 was Active.

Turning to `COc1ccc2c(c1)NC(=O)Cc1cnc(Nc3ccc(O)cc3)nc1-2`, the pIC50 is 7.55 in assay [1], 6.12 in assay [2] and under 4.00 at Insulin receptor. The outcome in the assay on NCI60 was Active.

Consider `O=C1Cc2cnc(Nc3ccccc3Cl)nc2-c2ccccc2N1`, for which the pIC50 in assay [1] was 5.21; in assay [2], 4.14; on Insulin receptor, under 4.00. In addition, the outcome in the assay on NCI60 was Active.

For the compound `COc1ccc(Nc2ncc3c(n2)-c2ccc(OC)cc2NC(=O)C3)cc1`, the negative logarithm of the IC50 (pIC50) was 7.30 in assay [1], 6.46 in assay [2] and under 4.00 at Insulin receptor. The outcome with NCI60 was Active.

What is called pIC50 is the IC50 on a negative log10 scale, so that one unit is a factor of ten.
